In assay [1] the target is T1, Thymidine kinase, cytosolic (Cricetulus griseus) (UniProt P09768).
T1 sequence (whole entry): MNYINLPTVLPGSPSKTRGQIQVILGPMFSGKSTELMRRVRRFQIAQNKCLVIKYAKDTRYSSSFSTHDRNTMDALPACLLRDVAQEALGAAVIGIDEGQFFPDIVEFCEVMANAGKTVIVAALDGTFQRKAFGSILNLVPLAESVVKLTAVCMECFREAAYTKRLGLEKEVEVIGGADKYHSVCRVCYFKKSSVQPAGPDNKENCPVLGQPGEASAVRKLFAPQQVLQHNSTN
The experiment in a line: Activity at thymidine kinase in BHK21 (C13) cells at 60 uM after 30 mins relative to thymidine. The assay is classed as cell-based. The note with it: Mesocricetus auratus. In outline: (§1)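 Radiolabeled thymidine or 2'-deoxyuridine derivatives tested as substrates: 40 μL BHK21(C13) 100000g supernatant, Tris-HCl 0.05 M pH 8.0, ATP 5 mM, MgCl2 2.5 mM, no thymidine, 30 min at 37 °C. Products separated by paper electrophoresis in 0.05 M triethylammonium bicarbonate pH 7.6; radioactivity counted in the TMP region.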

Assay [2] deals with T1, Thymidine kinase, cytosolic (Cricetulus griseus). The experiment in a line: Inhibition of thymidine kinase in BHK21 (C13) cells using thymidine as substrate assessed as formation of TMP at 2 mM. The assay is classed as cell-based. The note with it: Mesocricetus auratus. The method in brief:
(§2)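 BHK21(C13) 100000g supernatant in Tris-HCl 0.05 M pH 8.0, ATP 5 mM, MgCl2 2.5 mM, [14C]thymidine 3.6 μM, 10 min at 37 °C. Reaction stopped by boiling; [14C]TMP bound to DEAE-cellulose disks and counted by liquid scintillation, corrected for unincubated blanks.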

Assay [3] has the same target. The experiment in a line: Inhibition of thymidine kinase in BHK21 (C13) cells using thymidine as substrate assessed as formation of TMP at 4 mM. The assay is classed as cell-based. The note with it: Mesocricetus auratus. The method in brief: as §2
Assay [4] has the same target. The experiment in a line: Activity at thymidine kinase in BHK21 (C13) cells at 350 uM after 30 mins relative to thymidine. The assay is classed as cell-based. The settings on record: Mesocricetus auratus. The method in brief: as §1
Assay [5] has as its target T2, Thymidine kinase, cytosolic (Homo sapiens, UniProt P04183).
T2 sequence (P04183 whole entry): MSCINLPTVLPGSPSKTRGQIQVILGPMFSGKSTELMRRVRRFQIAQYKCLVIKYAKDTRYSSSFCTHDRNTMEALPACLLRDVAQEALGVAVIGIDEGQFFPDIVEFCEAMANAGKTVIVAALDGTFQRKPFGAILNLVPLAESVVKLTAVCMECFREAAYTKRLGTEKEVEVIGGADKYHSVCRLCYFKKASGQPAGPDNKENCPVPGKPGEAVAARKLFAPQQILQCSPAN
The experiment in a line: Inhibition of human cytoplasmic thymidine kinase.

Assay [6] concerns the target T3, Thymidine kinase 2, mitochondrial (Homo sapiens, UniProt O00142).
T3 sequence (O00142 whole entry): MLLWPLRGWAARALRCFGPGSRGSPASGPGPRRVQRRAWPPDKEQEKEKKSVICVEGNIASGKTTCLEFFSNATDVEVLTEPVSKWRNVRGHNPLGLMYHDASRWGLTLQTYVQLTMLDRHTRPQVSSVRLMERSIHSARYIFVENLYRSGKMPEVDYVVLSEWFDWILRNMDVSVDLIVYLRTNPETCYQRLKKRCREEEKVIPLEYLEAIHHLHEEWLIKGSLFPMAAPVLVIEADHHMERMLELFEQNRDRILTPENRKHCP
The experiment in a line: Inhibition of human mitochondrial thymidine kinase.

Assay [7] has as its target T1, Thymidine kinase, cytosolic (Cricetulus griseus). The experiment in a line: Inhibition of thymidine kinase in BHK21 (C13) cells using [14C]thymidine at 50 uM after 10 mins by liquid scintillation spectrometer analysis relative to control in presence of Mg2+. The note with it: Mesocricetus auratus. The assay is classed as cell-based.
The target is the same in assay [8]. The experiment in a line: Inhibition of thymidine kinase in BHK21 (C13) cells using thymidine as substrate assessed as formation of TMP at 6 mM. The assay is classed as cell-based. The settings on record: Mesocricetus auratus. In outline:
as §2

Assay [9] shares this target. The experiment in a line: Inhibition of thymidine kinase in BHK21 (C13) cells using thymidine as substrate assessed as formation of TMP at 12 mM. The note with it: Mesocricetus auratus. Format: cell-based. In outline:
as §2

Assay [10] has the same target. The experiment in a line: Activity at thymidine kinase in BHK21 (C13) cells at 54 to 542 uM after 30 mins relative to thymidine. Format: cell-based. The settings on record: Mesocricetus auratus. The method in brief: as §1

Active and inactive are the calls of the source. The calls are words filed in the database; no cut-off is given here.

The molecule `CC(=O)NCCCC(=O)Nc1cn([C@H]2C[C@H](O)[C@@H](CO)O2)c(=O)[nH]c1=O` gave an Activity in [1] below 0.25%.
On to `CC(=O)Nc1cn([C@H]2C[C@H](O)[C@@H](CO)O2)c(=O)[nH]c1=O`, for which the values for the inhibition in assay [2] and in assay [3] were 8% and 13%, respectively. Moreover, the Activity in assay [4] is below 0.25%.
Consider `CCCc1cn([C@H]2C[C@H](O)[C@@H](CO)O2)c(=O)[nH]c1=O`, for which the Ki in assay [5] and in [6] was 20 µM in each case.
`Cc1cn([C@H]2C[C@H](O)[C@@H](COP(=O)(O)OP(=O)(O)OP(=O)(O)O)O2)c(=O)[nH]c1=O`: the inhibition result in assay [7] is “Active”.
Take `CC(=O)NCc1cn([C@H]2C[C@H](O)[C@@H](CO)O2)c(=O)[nH]c1=O`: the inhibition in assay [8] and in assay [9] was 0% in each case. The same molecule returned an Activity in assay [10] below 0.25%.

Values taken from ChEMBL document CHEMBL3227986, “Design of species- or isozyme-specific enzyme inhibitors. 1. Effect of thymidine substituents on affinity for the thymidine site of hamster cytoplasmic thymidine kinase” (J Med Chem, 1979).
